Assay results taken from PMC3220761 (ACS chemical biology, 2011).
“And” between values parts separate entries of the source, which are not always exact repeats. Equal entries are not always repeated. Where two headings read alike, the source gives them in different places.

T1: α/β1 20S proteasome complex (Salinispora tropica, UniProt A4X744)
T1 sequence (A4X744 54-279): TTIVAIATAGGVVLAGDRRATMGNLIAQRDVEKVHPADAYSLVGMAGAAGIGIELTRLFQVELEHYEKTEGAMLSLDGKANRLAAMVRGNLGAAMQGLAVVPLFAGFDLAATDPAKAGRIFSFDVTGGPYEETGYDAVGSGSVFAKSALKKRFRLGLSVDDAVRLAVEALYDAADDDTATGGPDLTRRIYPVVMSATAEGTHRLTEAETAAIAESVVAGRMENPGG
T1 sequence (A4X745 1-260 partner): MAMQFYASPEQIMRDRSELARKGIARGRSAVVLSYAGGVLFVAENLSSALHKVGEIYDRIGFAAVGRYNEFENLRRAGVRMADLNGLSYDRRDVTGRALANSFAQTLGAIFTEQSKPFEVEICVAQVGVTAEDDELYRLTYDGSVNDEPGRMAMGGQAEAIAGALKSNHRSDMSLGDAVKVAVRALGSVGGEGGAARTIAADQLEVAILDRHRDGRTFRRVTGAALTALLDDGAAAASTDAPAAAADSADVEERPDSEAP

T2: α/SalI 20S proteasome complex (Salinispora tropica, UniProt A4X3P0)
T2 sequence (A4X3P0 49-282): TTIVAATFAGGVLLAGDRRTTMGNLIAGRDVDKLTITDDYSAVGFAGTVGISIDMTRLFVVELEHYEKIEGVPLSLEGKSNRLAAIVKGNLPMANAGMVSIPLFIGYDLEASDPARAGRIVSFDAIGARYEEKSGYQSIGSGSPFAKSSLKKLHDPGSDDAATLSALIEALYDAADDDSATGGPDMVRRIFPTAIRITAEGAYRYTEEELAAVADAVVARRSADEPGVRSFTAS
T2 sequence (A4X745 1-260 partner): T1 sequence (A4X745 1-260 partner)

T3: α/β1 M45F/A49V proteasome complex (Salinispora tropica, UniProt A4X744, A102V/M98F)
T3 sequence (A4X744 54-279 M98F/A102V): T1 sequence (A4X744 54-279)
T3 sequence (A4X745 1-260 partner): T1 sequence (A4X745 1-260 partner)

T4: α/β1 A49V proteasome complex (Salinispora tropica, UniProt A4X744, A102V)
T4 sequence (A4X744 54-279 A102V): T1 sequence (A4X744 54-279)
T4 sequence (A4X745 1-260 partner): T1 sequence (A4X745 1-260 partner)

T5: α/β1 M45F proteasome complex (Salinispora tropica, UniProt A4X744, M98F)
T5 sequence (A4X744 54-279 M98F): T1 sequence (A4X744 54-279)
T5 sequence (A4X745 1-260 partner): T1 sequence (A4X745 1-260 partner)

T6: α/SalI F45M proteasome complex (Salinispora tropica, UniProt A4X3P0, F93M)
T6 sequence (A4X3P0 49-282 F93M): T2 sequence (A4X3P0 49-282)
T6 sequence (A4X745 1-260 partner): T1 sequence (A4X745 1-260 partner)

B1: Salinispora tropica CNB-440 20S proteasome α-subunit (Strop_2245) (natural protein, UniProt A4X745 1-260, looked up)
chain: T1 sequence (A4X745 1-260 partner)
B2: Salinispora tropica CNB-440 20S proteasome β-subunit β1 (Strop_2244) (natural protein, UniProt A4X744 54-279, looked up)
chain: T1 sequence (A4X744 54-279)
B3: SalI, proteasome β-subunit of the salinosporamide biosynthetic gene cluster (Strop_1015) (natural protein, Salinispora tropica CNB-440, UniProt A4X3P0 49-282, looked up)
chain: T2 sequence (A4X3P0 49-282)

Tests used:
[1] = biological target: T1, α/β1 20S proteasome complex; assay: Proteasome inhibition; type: biochemical
[2] = biological target: T2, α/SalI 20S proteasome complex; assay: Proteasome inhibition; type: biochemical; settings: for fold increase in IC50 with the α/SalI complex in comparison to the α/β1 complex (resistance): α/SalI versus α/β1
[3] = biological target: T3, α/β1 M45F/A49V proteasome complex; assay: Proteasome inhibition; type: biochemical
[4] = biological target: T4, α/β1 A49V proteasome complex; assay: Proteasome inhibition; type: biochemical
[5] = biological target: T2, α/SalI 20S proteasome complex; assay: Time-dependence of inhibition, α/SalI; type: biochemical; settings: 0.5–100 μM inhibitor, Z-VKM-amc, 3.5 h, 30 °C
Method in brief: (§1)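 Purified S. tropica α/β1 or α/SalI complex (His6-α, E. coli-expressed) in 50 mM Tris-HCl pH 8.0. Test compound (0.5–100 μM final) and 40 μM Z-VKM-amc were pre-warmed to 30 °C. Pre-warmed enzyme was added to 20 μg ml−1 (27 nM) final. Fluorescence (ex 355/em 460 nm) was read every minute for 3.5 h at a constant 30 °C.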

[6] = biological target: T2, α/SalI 20S proteasome complex; assay: Irreversibility of inhibition; type: biochemical; settings: 250 μM inhibitor for 1.5 h at 30 °C, Z-VKM-amc
Method in brief: (§2)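 Recombinant S. tropica proteasome (His6-tagged α coexpressed with untagged β1 or SalI in E. coli BL21(DE3); Ni-NTA then size-exclusion purified). Enzyme at 20 μg ml−1 in 50 mM Tris-HCl pH 8.0 was held with 250 μM test compound or matching DMSO, 1.5 h, 30 °C. It was buffer-exchanged three times on 30 kDa cutoff filters, then added to 40 μM Z-VKM-amc. Fluorescence (ex 355/em 460 nm) was read every minute for 3 h at 30 °C.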

[7] = biological target: T1, α/β1 20S proteasome complex; assay: Irreversibility of inhibition; type: biochemical; settings: 250 μM inhibitor for 1.5 h at 30 °C, Z-VKM-amc
Method in brief: as §2

[8] = biological target: T5, α/β1 M45F proteasome complex; assay: Proteasome inhibition; type: biochemical
[9] = biological target: T6, α/SalI F45M proteasome complex; assay: Proteasome inhibition; type: biochemical
[10] = biological target: T1, α/β1 20S proteasome complex; assay: Time-dependence of inhibition, α/β1; type: biochemical; settings: 0.5–100 μM inhibitor, Z-VKM-amc, 3.5 h, 30 °C
Method in brief: as §1

native gel or EMSA = biological target: the molecule itself; assay: native gel or EMSA
[11] = IC50, α/SalI complex, substrate Z-VKM-amc 40 μM, mean ± SD, N = 3

Row | Molecule | IC50 [1] [µM] | IC50 [2] [µM] | IC50 [2, 11] [µM] | fold increase in IC50 with the α/SalI complex in comparison to the α/β1 complex (resistance) [2] | binding result (native gel or EMSA) | other results
1 | CC(C)[C@H](O)[C@@]12NC(=O)[C@H](CCCl)[C@]1(C)OC2=O [Antiprotealide, antiprotealide] | 104 ± 7.2 | > 250 |  |  |  | 
2 | CC(C)C[C@H](NC(=O)[C@H](Cc1ccccc1)NC(=O)c1cnccn1)B(O)O [Bortezomib, bortezomib, reference compound] |  |  | 42.7 ± 3.4 | 13 fold |  | 
3 | C[C@@]12OC(=O)[C@]1([C@@H](O)[C@@H]1C=CCCC1)NC(=O)[C@@H]2CCCl [Salinosporamide A, salinosporamide A] |  |  | 36.8 ± 2.4 | 16–30 fold and 30 fold |  | IC50 [3]: 15.3 ± 2.2 µM; IC50 [4]: 13.6 ± 2.2 µM; increase in IC50 of α/β1 A49V mutant ([4]; α/β1 A49V versus wild-type α/β1, Z-VKM-amc): greater than a ten-fold increase; time-dependence of inhibition [5]: time-dependent inhibition; IC50 ([2]; IC50, α/SalI complex, substrate Suc-LLVY-amc 40 μM, mean ± SD, N = 3): 52 ± 3.5 µM; recovery of proteolytic activity after buffer exchange to remove inhibitor [6]: no recovery of proteolytic activity; recovery of proteolytic activity after buffer exchange to remove inhibitor [7]: no recovery of proteolytic activity; IC50 [8]: 1.2 ± 0.1 µM; IC50 [9]: 45.5 ± 2.3 µM; time-dependence of inhibition [10]: time-dependent inhibition
4 | CC[C@H]1C(=O)N[C@@]2([C@@H](O)[C@@H]3C=CCCC3)C(=O)O[C@@]12C [Salinosporamide B, salinosporamide B] |  |  | 139 ± 27.3 | 7 fold |  | 
5 | C[C@@]12OC(=O)[C@]1([C@@H](O)C1CCC1)NC(=O)[C@@H]2CCCl [Salinosporamide X3, salinosporamide X3] | > 250 | > 250 |  |  |  | 
6 | CCC[C@H](O)[C@@]12NC(=O)[C@H](CCCl)[C@]1(C)OC2=O [Salinosporamide X5, salinosporamide X5] | > 250 | > 250 |  |  |  | 
7 | C[C@@]12OC(=O)[C@]1([C@@H](O)[C@@H]1C=CCC1)NC(=O)[C@@H]2CCCl [Salinosporamide X7, salinosporamide X7] | 3.6 ± 0.2 | > 250 |  |  |  | 
8 | B1 |  |  |  |  | binds | 
9 | B2 |  |  |  |  | binds | 
10 | B3 |  |  |  |  | binds | 
